The values that follow come from ChEMBL document CHEMBL3085699, “Design, synthesis, and biological evaluation of indole-2-carboxamides: a promising class of antituberculosis agents” (J Med Chem, 2013).

Each structure is given as a SMILES string. ≈ marks a conversion by molar mass, not a printed value. Calls of active or inactive are those of the source. No cut-off for these calls is given here. Where only a bound is given, the exact number is not on record here.

Data set [1] can be described thus: Intrinsic clearance in mouse liver microsomes by LC/MS/MS analysis. The note with it: read-out: CLH. The class given is ADME, Microsome. The method, boiled down:
(§1)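 Compound depletion in liver microsomes of the named species, measured by LC/MS/MS. In vitro half-life gave hepatic extraction ratio and predicted metabolic clearance.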

Data set [2] concerns Mycobacterium tuberculosis. The data set can be described thus: Antimicrobial activity against Mycobacterium tuberculosis H37Rv ATCC 27294 after 5 days by three-fold serial dilution assay. The note with it: H37Rv ATCC 27294, 120 h. The format is functional. A digest of the protocol: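 H37Rv grown in 7H9 broth with 0.05% Tween 80 and 10% ADS. Compounds in 90% DMSO, three-fold serially diluted in duplicate. Early-log culture diluted to OD600 0.02 was added, then incubated at 37 °C for 5 days. Growth read by absorbance. MIC50 (50% growth inhibition) taken from non-linear curve fits. Isoniazid ran as internal control in every assay.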

Data set [3] in a line: Aqueous solubility of the compound at pH 6.8 after 24 hrs by high-throughput equilibrium solubility assay. The class given is physicochemical. The settings on record: buffer. A digest of the protocol:
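Miniaturized shake-flask equilibrium method. DMSO stock removed by centrifugal evaporation, aqueous buffer added, shaken 24 h. Plunger pushed through a filter membrane, shaken a further 30 min, and filtrate quantified by HPLC.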

Data set [4] can be described thus: Intrinsic clearance in rat liver microsomes by LC/MS/MS analysis. The format is ADME. The note with it: read-out: CLH. A digest of the protocol: as §1
The test system of the next data set is THP-1. As to the kind of experiment: Cytotoxicity against human THP1 cells. The class given is cell-based.
Data set [5] can be described thus: Elimination half life in mouse at 5 mg/kg, iv and 75 mg/kg, po by LC/MS analysis. The class given is ADME, organism-based. The settings on record: in vivo, read-out: beta t1/2 (converted).
Data set [6] deals with Mycobacterium tuberculosis. As to the kind of experiment: Antitubercular activity against Mycobacterium tuberculosis H37Rv infected in Balb/c mouse model assessed as log CFU reduction at 75 mg/kg, po qd administered for 28 days relative to untreated control. The class given is functional. The method, boiled down: (§2)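 Balb/c mice infected intranasally on day 0 with 10^3 H37Rv bacilli. Oral dosing, once daily, 7 days a week for 28 days, began 7 days post-infection at 25 or 75 mg/kg; ethambutol 100 mg/kg served as positive control. Lungs removed aseptically and homogenized. CFU counted by serial dilution plating on 7H11 agar; log lung CFU compared with untreated controls.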

A short description of data set [7]: AUC (0 to 24 hrs) in mouse at 5 mg/kg, iv and 75 mg/kg, po by LC/MS analysis. The settings on record: plasma. The format is ADME, organism-based.
The nature of data set [8]: Intrinsic clearance in human liver microsomes by LC/MS/MS analysis. The format is ADME. The settings on record: read-out: CLH. A digest of the protocol: as §1
For data set [9], the system named is Mycobacterium tuberculosis. As to the kind of experiment: Antitubercular activity against Mycobacterium tuberculosis H37Rv infected in Balb/c mouse model assessed as log CFU reduction at 100 mg/kg, po qd administered for 28 days relative to untreated control. Also noted: dose 100 mg/kg. The format is functional, organism-based. The method, boiled down:
as §2

As usually defined, the MIC50 is an inhibitory concentration at the 50% level, which refers to growth in some studies and to a panel of isolates in others. A higher MIC50 goes with lower susceptibility. The solubility (thermodynamic) is solubility found after equilibrating the solid with the medium. By AUC(0-t) is commonly meant exposure summed from dosing to a finite time, without extrapolation to infinity. A high value points to high exposure.

Regarding `CC1CCC(NC(=O)c2cc3c(Cl)c(Cl)ccc3[nH]2)CC1` (centres undefined), in data set [1], the microsomal CLint was determined as 60.8 µL/min/mg. In data set [2], this compound came in with an MIC50 of 0.22 µM (≈ 0.0716 µg/mL).

`CC1CCC(NC(=O)c2cc3c(Cl)cccc3[nH]2)CC1` (centres undefined): the microsomal CLint in data set [1] amounted to 462 µL/min/mg. This compound showed an MIC50 in data set [2] of 0.19 µM (≈ 0.0553 µg/mL).

As for `Cc1cc(C)c2cc(C(=O)Nc3ccccc3)[nH]c2c1`, in data set [3], the thermodynamic solubility at 24 h is < 4 µM. In data set [2], this compound had an MIC50 of 16 µM (≈ 4.23 µg/mL).

Take `Cc1cc2[nH]c(C(=O)N[C@@H]3CCCC[C@@H]3C)cc2c(C)n1`: in data set [2], the MIC50 is > 20 µM.

Consider `Cc1cc(C)c2c(c1)NC(C(=O)N[C@@H]1CCCC[C@@H]1C)C2` (some centres undefined), for which, in data set [3], the solubility (thermodynamic) at 24 h is < 4 µM. Besides, in data set [2], the MIC50 was determined as 1.24 µM (≈ 0.355 µg/mL).

In the case of `COCCNC(=O)c1cc2c(C)cc(C)cc2[nH]1`, the thermodynamic solubility at 24 h in data set [3] is 620 µM (≈ 153 µg/mL). Moreover, the MIC50 in data set [2] was > 20 µM.

As to `C[C@H]1CC[C@H](NC(=O)c2cc3c(Cl)cc(Cl)cc3[nH]2)CC1`, the results for the microsomal CLint in data set [4], in data set [1] and in data set [8] were 30.5 µL/min/mg, 3.4 µL/min/mg and 10 µL/min/mg, respectively. Also, the Activity with THP-1 is > 20 µM. Also, the half-life in [5] was 317 min. In data set [3], the solubility (thermodynamic) at 24 h is < 4 µM. For the same compound, the FC in data set [6] came out at 0.88. The compound further had an AUC(0-t) in data set [7] of 89.1 µM·h. This compound registered an MIC50 in data set [2] of 0.14 µM (≈ 0.0455 µg/mL).

Take `CC1CCC(NC(=O)c2cc3c(Cl)ccc(Cl)c3[nH]2)CC1` (centres undefined): the microsomal CLint in data set [1] was determined as 40.4 µL/min/mg. Moreover, the MIC50 in data set [2] was > 20 µM.

As for `Cc1cc(C)c2cc(C(=O)N[C@@H]3CCCC[C@@H]3C)n(C)c2c1`, the MIC50 in [2] is > 20 µM.

`Cc1nc(C)c2cc(C(=O)N[C@@H]3CCCC[C@@H]3C)[nH]c2n1`: the thermodynamic solubility at 24 h in [3] turned out to be 143 µM (≈ 41 µg/mL). The MIC50 in data set [2] was > 20 µM.

For the compound `Cc1cc(C)c2cc(C(=O)NC3CCN(C)CC3)[nH]c2c1`, the solubility (thermodynamic) at 24 h in data set [3] was > 10000 µM. For the same compound, the MIC50 in data set [2] was > 20 µM.

As to `CC1CCC(NC(=O)c2cc3cc(Cl)c(Cl)cc3[nH]2)CC1` (centres undefined), the microsomal CLint in data set [1] is 73.3 µL/min/mg. The same compound gave an MIC50 in data set [2] of 0.16 µM (≈ 0.052 µg/mL).

For the compound `NNC(=O)c1ccncc1` [ISONIAZID], the MIC50 in [2] was found to be 0.33 µM (≈ 0.0453 µg/mL).

Turning to `C[C@H]1CC[C@@H](NC(=O)c2cc3c(Cl)cc(Cl)cc3[nH]2)CC1`, in data set [3], the solubility (thermodynamic) at 24 h was < 4 µM. For the same compound, the microsomal CLint in data set [1] came out at 47 µL/min/mg. The compound also displayed an MIC50 in data set [2] of 0.18 µM (≈ 0.0585 µg/mL).

For `Cc1cc(C)c2cc(C(=O)NCCC(C)C)[nH]c2c1`, the MIC50 in data set [2] is 3.26 µM (≈ 0.842 µg/mL). In other words, the single-digit micromolar range.

Regarding `O=C(NC1CCC(F)(F)CC1)c1cc2c(Cl)cc(Cl)cc2[nH]1`, the microsomal CLint in [4] came to 38.8 µL/min/mg; in data set [1] it was 23 µL/min/mg; in data set [8], 7.8 µL/min/mg. Besides, the thermodynamic solubility at 24 h in data set [3] is < 4 µM. Also, the MIC50 in [2] was 0.85 µM (≈ 0.295 µg/mL).

As to `CC1CCC(NC(=O)c2cc3cc(Cl)cc(Cl)c3[nH]2)CC1` (centres undefined), the microsomal CLint in [1] worked out at 187 µL/min/mg. The compound further came in with an MIC50 in data set [2] of 0.41 µM (≈ 0.133 µg/mL).

Turning to `CC1CCC(NC(=O)c2cc3cc(Cl)ccc3[nH]2)CC1` (centres undefined), the microsomal CLint in data set [1] was 122 µL/min/mg. For the same compound, the MIC50 in data set [2] came out at 1.29 µM (≈ 0.375 µg/mL).

On to `CC1CCC(NC(=O)c2cc3c(F)cc(Cl)cc3[nH]2)CC1` (centres undefined), for which the solubility (thermodynamic) at 24 h in [3] is < 4 µM. Also, the microsomal CLint in data set [1] amounted to 28 µL/min/mg. In data set [2], this compound yielded an MIC50 of 0.19 µM (≈ 0.0587 µg/mL).

`CC[C@@H](CO)NCCN[C@@H](CC)CO`: the result in [9] was Active.

With `CC1CCC(NC(=O)c2cc3ccc(Cl)c(Cl)c3[nH]2)CC1` (centres undefined), the microsomal CLint in data set [1] turned out to be 308 µL/min/mg. In data set [2], this compound came in with an MIC50 of 0.97 µM (≈ 0.315 µg/mL).
